Data reported in ChEMBL document CHEMBL5724801, “EUbOPEN Chemogenomics Library - Multiplex” (2024).
“And” between values parts separate entries of the source, which are not always exact repeats. Equal entries are not always repeated.

Test system: Fibroblast
Assay: Multiplex assay against human fibroblast
Format: toxicity, cell-based
Procedure, shortened: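 Live cells were stained at seeding with Hoechst33342, BioTracker Green Microtubule Cytoskeleton Dye, MitoTracker Red and Annexin V Alexa Fluor 680. Following compound addition, they were imaged on a CQ1 microscope at 37°C and 5% CO2 and gated by CellPathfinder machine learning into Hoechst high-intensity objects or normal cells, with normal cells split into healthy, pyknosed or fragmented nuclei and pyknosed cells into mitotic or apoptotic. Tubulin, mitochondrial-mass and membrane-permeability phenotypes are per cents of healthy-nucleus cells.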

[1] = 12 h, 1 µM, compound concentration 1 uM
[2] = 12 h, 10 µM, compound concentration 10 uM
[3] = 24 h, 1 µM, compound concentration 1 uM
[4] = 24 h, 10 µM, compound concentration 10 uM
[5] = 48 h, 1 µM, compound concentration 1 uM
[6] = 48 h, 10 µM, compound concentration 10 uM

## C[C@H](NC(=O)CNC(=O)c1cccc(Cl)c1)c1ccccc1
[1]
  Population Apoptotic (%): 50% and 44%
  Population Fragmented Nuclei (%): 18% and 28%
  Population Healthy Nuclei (%): 71% and 53%
  Population Hoechst High Intensity Objects (%): 0% and 3%
  Population Membrane Permeable-Phenotype (%): 0% and 6%
  Population Mitochondria Different-Phenotype (%): 4% and 2%
  Population Mitotic Cells (%): 50% and 56%
  Population Normal (%): 100% and 96%
  Population Pyknosed Nuclei (%): 10% and 18%
  Population Tubulin-Different-Phenotype (%): 17% and 41%
  Total Cell Count: 94 and 140
[2]
  Population Apoptotic (%): 48% and 43%
  Population Fragmented Nuclei (%): 15% and 31%
  Population Healthy Nuclei (%): 58% and 43%
  Population Hoechst High Intensity Objects (%): 2% and 1%
  Population Membrane Permeable-Phenotype (%): 0% and 13%
  Population Mitochondria Different-Phenotype (%): 8% and 3%
  Population Mitotic Cells (%): 51% and 56%
  Population Normal (%): 97% and 98%
  Population Pyknosed Nuclei (%): 26% and 24%
  Population Tubulin-Different-Phenotype (%): 35% and 54%
  Total Cell Count: 106 and 124
[3]
  Population Apoptotic (%): 43% and 33%
  Population Fragmented Nuclei (%): 17% and 30%
  Population Healthy Nuclei (%): 65% and 50%
  Population Hoechst High Intensity Objects (%): 1% and 3%
  Population Membrane Permeable-Phenotype (%): 1% and 8%
  Population Mitochondria Different-Phenotype (%): 3% and 4%
  Population Mitotic Cells (%): 56% and 66%
  Population Normal (%): 98% and 96%
  Population Pyknosed Nuclei (%): 17% and 19%
  Population Tubulin-Different-Phenotype (%): 25% and 42%
  Total Cell Count: 93 and 145
[4]
  Population Apoptotic (%): 52% and 56%
  Population Fragmented Nuclei (%): 14% and 33%
  Population Healthy Nuclei (%): 61% and 45%
  Population Hoechst High Intensity Objects (%): 2% and 5%
  Population Membrane Permeable-Phenotype (%): 1% and 5%
  Population Mitochondria Different-Phenotype (%): 3% and 7%
  Population Mitotic Cells (%): 48% and 43%
  Population Normal (%): 97% and 94%
  Population Pyknosed Nuclei (%): 24% and 20%
  Population Tubulin-Different-Phenotype (%): 45% and 64%
  Total Cell Count: 107 and 118
[5]
  Population Apoptotic (%): 33% and 40%
  Population Fragmented Nuclei (%): 20% and 29%
  Population Healthy Nuclei (%): 67% and 52%
  Population Hoechst High Intensity Objects (%): 1% and 3%
  Population Membrane Permeable-Phenotype (%): 0% and 4%
  Population Mitochondria Different-Phenotype (%): 0% and 2%
  Population Mitotic Cells (%): 66% and 60%
  Population Normal (%): 98% and 96%
  Population Pyknosed Nuclei (%): 12% and 17%
  Population Tubulin-Different-Phenotype (%): 26% and 44%
  Total Cell Count: 95 and 147
[6]
  Population Apoptotic (%): 68% and 69%
  Population Fragmented Nuclei (%): 15% and 38%
  Population Healthy Nuclei (%): 56% and 50%
  Population Hoechst High Intensity Objects (%): 7% and 4%
  Population Membrane Permeable-Phenotype (%): 1% and 6%
  Population Mitochondria Different-Phenotype (%): 15% and 5%
  Population Mitotic Cells (%): 31% and 30%
  Population Normal (%): 92% and 95%
  Population Pyknosed Nuclei (%): 27% and 11%
  Population Tubulin-Different-Phenotype (%): 50% and 67%
  Total Cell Count: 112 and 121

## Cc1ccccc1C(=O)Nc1ccc(C(=O)N2CCCC(N(C)C)c3ccccc32)cc1.Cl (stereo unspecified)
[1]
  Population Apoptotic (%): 52% and 36%
  Population Fragmented Nuclei (%): 16% and 22%
  Population Healthy Nuclei (%): 71% and 55%
  Population Hoechst High Intensity Objects (%): 0% and 1%
  Population Membrane Permeable-Phenotype (%): 0% and 10%
  Population Mitochondria Different-Phenotype (%): 5% and 3%
  Population Mitotic Cells (%): 47% and 63%
  Population Normal (%): 100% and 98%
  Population Pyknosed Nuclei (%): 12% and 21%
  Population Tubulin-Different-Phenotype (%): 31% and 45%
  Total Cell Count: 167 and 155
[2]
  Population Apoptotic (%): 58% and 45%
  Population Fragmented Nuclei (%): 26% and 29%
  Population Healthy Nuclei (%): 50% and 47%
  Population Hoechst High Intensity Objects (%): 1% and 4%
  Population Membrane Permeable-Phenotype (%): 1% and 4%
  Population Mitochondria Different-Phenotype (%): 12%
  Population Mitotic Cells (%): 41% and 54%
  Population Normal (%): 98% and 95%
  Population Pyknosed Nuclei (%): 22% and 23%
  Population Tubulin-Different-Phenotype (%): 70% and 61%
  Total Cell Count: 108 and 109
[3]
  Population Apoptotic (%): 38% and 43%
  Population Fragmented Nuclei (%): 15% and 28%
  Population Healthy Nuclei (%): 76% and 49%
  Population Hoechst High Intensity Objects (%): 1% and 5%
  Population Membrane Permeable-Phenotype (%): 0% and 8%
  Population Mitochondria Different-Phenotype (%): 8% and 2%
  Population Mitotic Cells (%): 61% and 56%
  Population Normal (%): 98% and 94%
  Population Pyknosed Nuclei (%): 8% and 21%
  Population Tubulin-Different-Phenotype (%): 30% and 50%
  Total Cell Count: 160 and 157
[4]
  Population Apoptotic (%): 58% and 57%
  Population Fragmented Nuclei (%): 30% and 37%
  Population Healthy Nuclei (%): 58% and 42%
  Population Hoechst High Intensity Objects (%): 1% and 4%
  Population Membrane Permeable-Phenotype (%): 0% and 9%
  Population Mitochondria Different-Phenotype (%): 12% and 11%
  Population Mitotic Cells (%): 41% and 42%
  Population Normal (%): 98% and 95%
  Population Pyknosed Nuclei (%): 11% and 20%
  Population Tubulin-Different-Phenotype (%): 68% and 72%
  Total Cell Count: 111 and 107
[5]
  Population Apoptotic (%): 33% and 53%
  Population Fragmented Nuclei (%): 13% and 32%
  Population Healthy Nuclei (%): 79% and 50%
  Population Hoechst High Intensity Objects (%): 3%
  Population Membrane Permeable-Phenotype (%): 0% and 8%
  Population Mitochondria Different-Phenotype (%): 4% and 5%
  Population Mitotic Cells (%): 66% and 46%
  Population Normal (%): 96%
  Population Pyknosed Nuclei (%): 7% and 17%
  Population Tubulin-Different-Phenotype (%): 28% and 54%
  Total Cell Count: 158 and 155
[6]
  Population Apoptotic (%): 91% and 73%
  Population Fragmented Nuclei (%): 24% and 43%
  Population Healthy Nuclei (%): 60% and 43%
  Population Hoechst High Intensity Objects (%): 7% and 3%
  Population Membrane Permeable-Phenotype (%): 0% and 8%
  Population Mitochondria Different-Phenotype (%): 12% and 14%
  Population Normal (%): 92% and 96%
  Population Pyknosed Nuclei (%): 14% and 13%
  Population Tubulin-Different-Phenotype (%): 51% and 70%
  Total Cell Count: 88 and 113
